Measurements pooled from the literature.
Protocols differ between the studies behind these lines.
CDK1: Cyclin-dependent kinase 1 (CDK1, Homo sapiens, UniProt P06493)
CDK9: Cyclin-dependent kinase 9 (CDK9, Homo sapiens, UniProt P50750)
DPP4: Dipeptidyl peptidase 4 (DPP4, Homo sapiens, UniProt P27487)

| Compound | target | effect on | mode | technique | concentration | endpoint | value |
| --- | --- | --- | --- | --- | --- | --- | --- |
| CCO[C@@H](Cc1ccc(OCCc2ccc(OS(C)(=O)=O)cc2)cc1)C(=O)O | CDK1 | enzyme activity | inhibitor | ADP detection | 10 µM | inhibition | 65.9% |
| CNc1ncc2c(/C=C/C(=O)N3CCC(OC)CC3)nn(Cc3cccc(C(F)(F)F)c3)c2n1 | Cyclin-dependent kinase 1, with cyclin A2 (CDK1, Homo sapiens, UniProt P06493) | enzyme activity | inhibitor | radiometric | 1 µM | remaining activity | 86% |
| CC(=O)c1c(C)c2cnc(Nc3ccc(N4CCNCC4)cn3)nc2n(C2CCCC2)c1=O | CDK9 | enzyme activity | inhibitor | ADP detection | 1 µM | activity vs control | 106% |
| C=CC(=O)N1CCC(COCC(=O)N2CCN(c3nc(-c4cnc(N)nc4C(F)F)nc(N4CCOC[C@@H]4C)n3)CC2)CC1 | CDK9 | binding |  | competition with immobilised ligand | 1 µM | remaining binding | 100% |
| Cn1c(=O)cc(N2CCC(N)CC2)n(Cc2nc3ccccc3c(=O)n2-c2ccc(F)c(Cl)c2)c1=O | DPP4 | enzyme activity | inhibitor |  | 20 µM | inhibition | 32.5% |
| Cc1cc2cc(Oc3ccnc(Nc4cccc(CS(=O)(=O)NCCN(C)C)c4)n3)ccc2[nH]1 | CDK1 | enzyme activity | inhibitor | ADP detection | 100 µM | inhibition | 100% |
| Cn1c(=O)cc(N2CCC(N)CC2)n(Cc2nc3ccccc3c(=O)n2-c2cccc(C(F)(F)F)c2)c1=O | DPP4 | enzyme activity | inhibitor |  | 20 µM | inhibition | 25.6% |
| CN(C)c1ncnc2c1ncn2[C@@H]1O[C@H](CCl)[C@@H](NC(=O)[C@@H](CSC(c2ccccc2)c2ccccc2)NC(=O)OC(C)(C)C)[C@H]1O | Aminopeptidase N (ANPEP, Homo sapiens, UniProt P15144) | enzyme activity | inhibitor | fluorescence | 10 µM | inhibition | 0% |
| Cn1c(=O)cc(N2CCC(N)CC2)n(Cc2nc3ccc(Br)cc3c(=O)n2-c2cccc(F)c2)c1=O | DPP4 | enzyme activity | inhibitor |  | 20 µM | inhibition | 46.8% |
| O=C(Cn1cc(C=CC(=O)c2ccc(F)cc2)nn1)Nc1nc(-c2ccccc2)cs1 | Stromelysin-2 (Homo sapiens, UniProt P09238) | enzyme activity | inhibitor |  | 0.5 µM | inhibition | 82.4% |
| COc1cc(-c2cncc3c2CN(C)Cc2cc(N4CCNCC4)ccc2-3)cc(OC)c1OC | Cyclin-dependent kinase 9, with cyclin T1 (CDK9, Homo sapiens, UniProt P50750) | enzyme activity | inhibitor |  | 1 µM | remaining activity | 100% |
| O=C1NC(=NCc2cccs2)S/C1=C\c1ccc2ncccc2c1 | CDK1 | enzyme activity | inhibitor | ADP detection | 100 µM | inhibition | 100% |
| Cc1cc([C@@H](C)Nc2ccccc2C(=O)O)c2nc(N3CCC(F)(F)CC3)c(C#N)c(=O)n2c1 | RAC-alpha serine/threonine-protein kinase (AKT1, Homo sapiens, UniProt P31749) | binding |  | competition with immobilised ligand | 1 µM | remaining binding | 100% |
